Active and inactive are the calls of the source.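 How the source made its calls, unless noted: active means NADPH fluorescence slope more negative than the mean of all samples by about 3 SD, 99.7% confidence; inactive means the rest.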
Biological target: Voltage-gated potassium channel subunit beta-2 (Rattus norvegicus) (UniProt P62483)
Test: enhancers of rat Kvbeta2 NADPH turnover – biochemical, NADPH fluorescence, primary screen (AID 623);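 further: fluorescence intensity change per second fitted from 20 to 320 s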
Conditions: Recombinant KvBeta, NADPH fluorescence decrease slope, 10 min; at 10 µM; hits give low values

Sequence of Voltage-gated potassium channel subunit beta-2 (Rattus norvegicus) (P62483 whole entry, looked up): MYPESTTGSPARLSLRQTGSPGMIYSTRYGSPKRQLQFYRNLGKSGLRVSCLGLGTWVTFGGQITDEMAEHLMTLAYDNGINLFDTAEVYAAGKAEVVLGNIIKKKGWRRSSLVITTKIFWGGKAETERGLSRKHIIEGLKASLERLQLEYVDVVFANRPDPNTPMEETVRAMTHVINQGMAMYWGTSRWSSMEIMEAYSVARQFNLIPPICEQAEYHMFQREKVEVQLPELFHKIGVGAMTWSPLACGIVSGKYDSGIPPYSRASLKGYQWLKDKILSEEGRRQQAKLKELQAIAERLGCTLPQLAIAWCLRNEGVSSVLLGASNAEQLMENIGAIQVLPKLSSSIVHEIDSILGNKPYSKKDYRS

NADPH fluorescence slope, inactive:
Cc1cc(NC(CC(C)C)C(=O)O)nc(Cc2ccccc2)n1 (stereo not given) -0.000155
CSc1nc2[nH]c3c(c2c2nnnn12)CCCC3 0.000139
CCOc1ccc(N2C(=O)CC(N)C2=O)cc1 (stereo not given) -5.8e-05
Cc1nn2cnc3sc4c(c3c2nc1=O)CCCC4 -2.5e-05
Nc1c(C(=O)NCc2ccco2)sc2nc(N3CCOCC3)c3c(c12)CCCC3 4.6e-08
CC(NC(=O)Nc1ccc(O)cc1)(C(F)(F)F)C(F)(F)F -4.3e-05
Cc1cccc(-c2nnc3n2N=C(c2ccccc2)CS3)c1 -6.7e-05
N#Cc1nc(COc2ccccc2)oc1N1CCCC1 -4.6e-05
COCCn1c(SCc2c(F)cccc2Cl)nc2c1c(=O)[nH]c(=O)n2C -5.5e-05
Cn1c(=O)[nH]c(=O)c2c1nc(Br)n2CCSc1nnnn1-c1ccccc1 -4e-05
Cn1c(N)c(C#N)c(C#N)c1-c1ccccc1 -1.8e-05
CCOC(=O)CC(=O)CSc1nnc2sc3ccccc3n12 -3e-05
CCc1nc(NC2CCCCC2)c(C#N)c2c1COC(C)(C)C2 -2.5e-05
CCc1nc(N2CCOCC2)c(C#N)c2c1CCCC2 -6.5e-05
COC(=O)c1ccc(C2/C(=C(\O)c3ccc4c(c3)OCCO4)C(=O)C(=O)N2CCCN(C)C)cc1 (stereo not given) -0.000114
C=CCOc1ccc(/C(O)=C2/C(=O)C(=O)N(CCCN3CCOCC3)C2c2ccccc2)cc1 (stereo not given) -0.000122
Cc1cc(=O)oc2ccc(OCC(=O)N3CCc4ccccc43)cc12 -7.1e-05
Cc1ccc(NC(=O)Cn2nc(C)c3ccccc3c2=O)cc1 -0.000121
O=C(c1ccccc1)n1c(=S)nc2ccccn21 -3.2e-05
CCC(C)Nc1nc(OC)nc(N(C)C#N)n1 (stereo not given) -5.5e-05
Cc1[nH]nc(-c2ccc(O)cc2O)c1Oc1ccccc1 -7e-05
O=C(NCCC1=CCCCC1)c1ccc(=O)oc1 -0.000197
c1ccc(-n2ncc3c(N4CCCC4)ncnc32)cc1 -3.1e-05
Cc1cc2c(c(=O)o1)C(CC(C)C)C(C#N)=C(N)O2 (stereo not given) -5.8e-05
O=c1cc(-c2ccco2)nc(-c2cccs2)o1 -5.3e-05
O=C(Nc1nnc(SCc2ccccc2F)s1)c1ccco1 -5.2e-05
CCN(CC)CCCN1C(=O)C(=O)/C(=C(/O)c2ccc(OC)cc2)C1c1ccco1 (stereo not given) -0.000107
Cn1c(=O)[nH]c2cc(Cl)cnc21 -3.9e-05
C[N+]1(CCNC(=O)/C=N/O)CCCCC1 -2.5e-05
COC(=O)c1ccc(C2/C(=C(\O)c3cccc(OC)c3)C(=O)C(=O)N2CCCN(C)C)cc1 (stereo not given) -1.5e-05
Cc1cc(=O)oc(C)c1C(=O)n1nc(C)c2c1C[C@@H]1[C@H]2C1(C)C -3.7e-05
CCN(CC)CCNc1ncnc2c1[nH]c1ccc(OC)cc12 1.1e-06
Cn1c(=O)c2c(nc(Br)n2CCSc2nc3ccccc3o2)n(C)c1=O -7e-06
CCc1ccc(-c2cn3nc(C)c(C)nc3n2)cc1 2.5e-06
CCOC(=O)CSc1nc(N)c(C(=O)Nc2ccc(N(C)C)cc2)s1 -6.8e-05
CCN(CC)Cc1cc(C(C)=O)ccc1OCC(C)C -4.7e-05
Cn1c(NCc2ccccc2)nc2c1c(=O)n(Cc1ccc(Br)cc1)c(=O)n2C -5.2e-05
CC12CCC(=O)N1c1c(sc3nc(N4CCOCC4)c4c(c13)CCCC4)C(=O)N2 (stereo not given) -5.5e-05
CCOc1ccc(-c2nc(C#N)c(N3CCN(CC)CC3)o2)cc1 -0.00012
NC(=O)CSc1nnc2n(-c3ccccc3)c(=O)c3c4c(sc3n12)CCCCC4 -0.000119

Biological target: Muscarinic acetylcholine receptor M4 (Homo sapiens) (UniProt P08173)
Test: M4-linked GIRK flux change, two-sided – cell-based, HEK293 M4/GIRK, thallium flux, BTC-AM, M4 allosteric agonist project, primary screen (AID 625;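 active means fluorescence slope after compound addition differing from the mean of all tested samples at 99.7% confidence, mostly higher but some lower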;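 further: thallium influx through GIRK channels coupled to M4 in HEK293 cells with BTC-AM dye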)
Conditions: at 10 µM, actives lie on both sides
Procedure, shortened: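 Material: M4/GIRK1/GIRK2 stable HEK293 cell line. Medium: pH 7.3 thallium assay buffer. Dosing: single compound concentration, 10 µM final. Schedule: 1 h dye loading, 2 min kinetic read. Measured by: kinetic fluorescence with BTC-AM dye. Read-out: post-addition slope, 15–24 s, of baseline-normalized fluorescence. Benchmarks: carbachol and DMSO controls.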

Sequence of Muscarinic acetylcholine receptor M4 (Homo sapiens) (P08173 whole entry, looked up): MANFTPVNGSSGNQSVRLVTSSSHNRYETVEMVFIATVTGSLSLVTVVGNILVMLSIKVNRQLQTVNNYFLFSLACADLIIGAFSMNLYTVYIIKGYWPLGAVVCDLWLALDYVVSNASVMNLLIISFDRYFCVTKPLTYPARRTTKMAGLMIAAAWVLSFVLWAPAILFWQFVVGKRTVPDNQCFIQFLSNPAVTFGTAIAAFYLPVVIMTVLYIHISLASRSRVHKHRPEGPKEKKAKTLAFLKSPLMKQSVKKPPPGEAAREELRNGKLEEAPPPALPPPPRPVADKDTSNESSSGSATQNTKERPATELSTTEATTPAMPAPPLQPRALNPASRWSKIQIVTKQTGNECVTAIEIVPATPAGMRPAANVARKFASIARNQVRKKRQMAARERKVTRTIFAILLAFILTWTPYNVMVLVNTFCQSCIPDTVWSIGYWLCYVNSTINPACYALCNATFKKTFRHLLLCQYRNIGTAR

Fluorescence slope, inactive:
Cc1cc(NC(CC(C)C)C(=O)O)nc(Cc2ccccc2)n1 (stereo not given) 0.00469
CSc1nc2[nH]c3c(c2c2nnnn12)CCCC3 0.00402
CCOc1ccc(N2C(=O)CC(N)C2=O)cc1 (stereo not given) 0.00592
Cc1nn2cnc3sc4c(c3c2nc1=O)CCCC4 0.00519
Nc1c(C(=O)NCc2ccco2)sc2nc(N3CCOCC3)c3c(c12)CCCC3 0.00375
CC(NC(=O)Nc1ccc(O)cc1)(C(F)(F)F)C(F)(F)F 0.00553
Cc1cccc(-c2nnc3n2N=C(c2ccccc2)CS3)c1 0.00492
N#Cc1nc(COc2ccccc2)oc1N1CCCC1 0.00421
COCCn1c(SCc2c(F)cccc2Cl)nc2c1c(=O)[nH]c(=O)n2C 0.00509
Cn1c(=O)[nH]c(=O)c2c1nc(Br)n2CCSc1nnnn1-c1ccccc1 0.00586
Cn1c(N)c(C#N)c(C#N)c1-c1ccccc1 0.00399
CCOC(=O)CC(=O)CSc1nnc2sc3ccccc3n12 0.0062
CCc1nc(NC2CCCCC2)c(C#N)c2c1COC(C)(C)C2 0.00603
CCc1nc(N2CCOCC2)c(C#N)c2c1CCCC2 0.00431
COC(=O)c1ccc(C2/C(=C(\O)c3ccc4c(c3)OCCO4)C(=O)C(=O)N2CCCN(C)C)cc1 (stereo not given) 0.00519
C=CCOc1ccc(/C(O)=C2/C(=O)C(=O)N(CCCN3CCOCC3)C2c2ccccc2)cc1 (stereo not given) 0.00439
Cc1cc(=O)oc2ccc(OCC(=O)N3CCc4ccccc43)cc12 0.00705
Cc1ccc(NC(=O)Cn2nc(C)c3ccccc3c2=O)cc1 0.00582
O=C(c1ccccc1)n1c(=S)nc2ccccn21 0.00539
CCC(C)Nc1nc(OC)nc(N(C)C#N)n1 (stereo not given) 0.00571
Cc1[nH]nc(-c2ccc(O)cc2O)c1Oc1ccccc1 0.00505
O=C(NCCC1=CCCCC1)c1ccc(=O)oc1 0.00522
c1ccc(-n2ncc3c(N4CCCC4)ncnc32)cc1 0.00634
Cc1cc2c(c(=O)o1)C(CC(C)C)C(C#N)=C(N)O2 (stereo not given) 0.00457
O=c1cc(-c2ccco2)nc(-c2cccs2)o1 0.0053
O=C(Nc1nnc(SCc2ccccc2F)s1)c1ccco1 0.00604
CCN(CC)CCCN1C(=O)C(=O)/C(=C(/O)c2ccc(OC)cc2)C1c1ccco1 (stereo not given) 0.0055
Cn1c(=O)[nH]c2cc(Cl)cnc21 0.00408
C[N+]1(CCNC(=O)/C=N/O)CCCCC1 0.00534
COC(=O)c1ccc(C2/C(=C(\O)c3cccc(OC)c3)C(=O)C(=O)N2CCCN(C)C)cc1 (stereo not given) 0.006
Cc1cc(=O)oc(C)c1C(=O)n1nc(C)c2c1C[C@@H]1[C@H]2C1(C)C 0.00461
CCN(CC)CCNc1ncnc2c1[nH]c1ccc(OC)cc12 0.00672
Cn1c(=O)c2c(nc(Br)n2CCSc2nc3ccccc3o2)n(C)c1=O 0.00576
CCc1ccc(-c2cn3nc(C)c(C)nc3n2)cc1 0.00271
CCOC(=O)CSc1nc(N)c(C(=O)Nc2ccc(N(C)C)cc2)s1 0.00383
CCN(CC)Cc1cc(C(C)=O)ccc1OCC(C)C 0.00565
Cn1c(NCc2ccccc2)nc2c1c(=O)n(Cc1ccc(Br)cc1)c(=O)n2C 0.00559
CC12CCC(=O)N1c1c(sc3nc(N4CCOCC4)c4c(c13)CCCC4)C(=O)N2 (stereo not given) 0.00445
CCOc1ccc(-c2nc(C#N)c(N3CCN(CC)CC3)o2)cc1 0.00446
NC(=O)CSc1nnc2n(-c3ccccc3)c(=O)c3c4c(sc3n12)CCCCC4 0.00448
